Assay [1] concerns Botrytis cinerea. The assay can be described thus: Antifungal activity against Botryotinia fuckeliana assessed as reduction in mycelial growth rate at 40 to 160 ug/ml up to 9 days (reference value: 1.82 cm/day). The format is functional.
Assay [2] has as its system Botrytis cinerea. The assay can be described thus: Antifungal activity against Botryotinia fuckeliana assessed as inhibition of mycelial growth at 40 to 160 ug/ml up to 7 days. The assay is classed as functional, organism-based.
Assay [3] deals with Botrytis cinerea. The assay can be described thus: Antifungal activity against Botryotinia fuckeliana grown assessed as induction of production of p-nitrophenyl butyrate esterase after 20 days relative to control. The assay is classed as functional. The procedure, abridged:
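Ground pregrown mycelium (3 days, malt-yeast, 22 °C) moved to minimum medium with 1% cutin or 1% pectin plus diterpenoid at 40 µg/mL, 22 °C. Filtrates sampled over 30 days. Esterase measured with 0.62 mM p-nitrophenylbutyrate in 100 mM sodium phosphate pH 8.0 with Triton X-100, 10 min at 22 °C, A405. 1 U releases 1 µmol p-nitrophenol/min.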

Assay [4] has as its system Botrytis cinerea. Briefly: Antifungal activity against Botryotinia fuckeliana grown assessed as induction of production of laccase after 10 days relative to control. The assay is classed as functional. The procedure, abridged:
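Mycelium pregrown 3 days at 22 °C in malt-yeast liquid, ground with glass beads and transferred to minimum medium with 1% pectin plus diterpenoid at 40 µg/mL. Culture filtrate taken at day 10. Laccase read with 0.1 mM syringaldazine in 50 mM sodium phosphate pH 6.0, 15 min at 22 °C, A530. 1 U = 0.1 absorbance increase per min. ≥5 experiments, ANOVA/LSD.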

The test system of assay [5] is Botrytis cinerea. Briefly: Antifungal activity against Botryotinia fuckeliana grown assessed as membrane leakage measuring efflux of phosphorus at 100 ug/ml after 6 hr by ICP-OES analysis. The format is functional, organism-based. The procedure, abridged:
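Pregrown mycelia held in 5 mM Tris-HCl pH 7.0 with diterpenoid at final 100 µg/mL (or methanol control) at 22 °C for 6 or 24 h. Phosphorus in the bathing medium measured by ICP-OES. Saponins (100 mg/mL in 10 mM sodium acetate pH 4.5, 6 h) served as positive control. ≥5 experiments, mean ± SD, ANOVA with LSD (P ≤ 0.05).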

Assay [6] has as its system Botrytis cinerea. Briefly: Antifungal activity against Botryotinia fuckeliana inoculated in tomato leaf assessed as reduction in lesion area at 40 ug/ml after 4 days (Rvb =9.7 +/- 1.8 mm2 ). The format is functional.
Assay [7] deals with Botrytis cinerea. The assay can be described thus: Antifungal activity against Botryotinia fuckeliana assessed as inhibition of mycelial growth at 40 to 160 ug/ml up to 6 days. The assay is classed as functional, organism-based.
Assay [8] concerns Botrytis cinerea. Briefly: Antifungal activity against Botryotinia fuckeliana grown in malt-yeast extract medium assessed as inhibition of mycelial growth at 40 to 160 ug/ml. The assay is classed as functional. The procedure, abridged: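 Strain G29 conidia at final 3 × 10^5 conidia/mL in malt-yeast extract medium or liquid minimum medium with 1% glucose. Diterpenoids added from methanol at final 40 µg/mL, methanol evaporated before inoculation. Grown in dark at 22 °C for 5 days. Mycelial wet weight gives % inhibition relative to methanol control. ≥5 independent experiments, mean ± SD.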

Activity calls are given as the source filed them. The calls are words filed in the database; no cut-off is given here.

Regarding `C=C1C[C@@]23CC[C@H]4[C@@](C)(CCC[C@@]4(C)C(=O)O)[C@@H]2CC[C@@H]1C3` [KAURENOIC ACID], the GI with Botrytis cinerea [1] is recorded as 1.49 cm/day. Also, the “growth inhibition (GI)” value in the assay with Botrytis cinerea [2] and in the assay on Botrytis cinerea [7] was “Active” each time. In the assay with Botrytis cinerea [3], the Ratio worked out at 2. In addition, the outcome in the assay with Botrytis cinerea [4] and in the assay with Botrytis cinerea [5] was Active. Moreover, in the assay on Botrytis cinerea [6], the Activity worked out at 7.5 mm2. The “growth inhibition (GI)” value in the assay on Botrytis cinerea [8] is “inactive”.

(Values after ChEMBL document CHEMBL3044962, “Characterization of the antifungal activity on Botrytis cinerea of the natural diterpenoids kaurenoic acid and 3beta-hydroxy-kaurenoic acid” (2004).)
